# Data: ChEMBL document CHEMBL3351317 (J Med Chem, 2014)
# How the values were obtained:
# [1] = Distribution coefficient, log D between 1-octonol and aqueous phosphate buffer at pH 7.4; format: physicochemical; settings: 1-octanol/aqueous phosphate buffer
# Outline: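 logD measured as distribution between 1-octanol and aqueous phosphate buffer, pH 7.4.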
# [2] = Intrinsic clearance in rat hepatocytes assessed per million cells; format: ADME, cell-based, Hepatocyte; settings: read-out: CLH
compound,measurement,setting,value
C[C@@H]1CN(c2nnc(C(F)(F)F)o2)CCN1c1ncc(OCc2ccc(S(C)(=O)=O)cc2F)cn1,logD,[1],3
C[C@@H]1CN(c2nnc(C(F)(F)F)o2)CCN1c1ncc(OCc2ccc(S(C)(=O)=O)cc2C#N)cn1,logD,[1],2.6
C[C@@H]1CN(c2nnc(C(F)(F)F)o2)CCN1c1ncc(OCc2ccc(C#N)cc2C#N)cn1,logD,[1],2.8
C[C@@H]1CN(c2nnc(C(F)(F)F)o2)CCN1c1ncc(OCc2ccc(S(C)(=O)=O)cc2)cn1,logD,[1],2.8
C[C@@H]1CN(c2nnc(C(F)(F)F)o2)CCN1c1ncc(OCc2ccc(CS(C)(=O)=O)cc2)cn1,logD,[1],2.6
C[C@@H]1CN(c2nnc(C(F)(F)F)o2)CCN1c1ncc(OCc2ccc(C#N)cc2F)cn1,logD,[1],3.8
C[C@@H]1CN(c2nnc(C(F)(F)F)o2)CCN1c1ncc(OCc2ccc(-n3cnnn3)cc2F)cn1,logD,[1],3.6
C[C@@H]1CN(c2nnc(C(F)(F)F)o2)CCN1c1ncc(OCc2ccc(CS(C)(=O)=O)cc2F)cn1,logD,[1],2.9
same,hepatocyte CLint,[2],9 µL/min/1e6 cells
C[C@@H]1CN(c2nnc(C(F)(F)F)o2)CCN1c1ncc(OCc2ccc(OS(C)(=O)=O)cc2F)cn1,logD,[1],3.7
C[C@@H]1CN(c2nnc(C(F)(F)F)o2)CCN1c1ncc(OCc2ccc(C[S+](C)[O-])cc2F)cn1 (some centres not stated),logD,[1],2.6
same,hepatocyte CLint,[2],53 µL/min/1e6 cells
